This is an account of results in ChEMBL document CHEMBL3526018, “Metabolites of PPI-2458, a selective, irreversible inhibitor of methionine aminopeptidase-2: structure determination and in vivo activity” (Drug Metab Dispos, 2013).

For data set [1], the system named is Liver microsome. As to the kind of experiment: Metabolic stability in rat liver microsomes assessed as retention time of ((3R,4S,5S,6R)-4-((2R,3R)-3-((E)-4-hydroxy-3-methylbut-2-en-1-yl)-2-methyloxiran-2-yl)-5-methoxy-1-oxaspiro[2.5]octan-6-yl((R)-1-amino-3-methyl-1-oxobutan-2-yl)carbamate) at 5 mM by LC/MS analysis. The conditions noted are these: 5000 µM. It counts as ADME. The method in brief:
(§1)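 Liver microsomes (pooled male/female) in 100 mM KPO4 pH 7.4 with PPI-2458 (5 mM stock), pre-incubated 5 min at 37°C, then 10 mM NADPH added; 20 min at 37°C with shaking. Time-zero and no-NADPH controls. Quenched with CH3CN; supernatant dried and redissolved in water. Analysed by LC-MS, ESI+ full scan 300–800 amu, C18 column, 10→50% B gradient.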
On the technique in general: Liver microsomes are vesicles of endoplasmic reticulum, rich in cytochrome P450 enzymes.

Data set [2] deals with Liver microsome. As to the kind of experiment: Metabolic stability in rat liver microsomes assessed as retention time of ((3R,4S,5S,6R)-5-methoxy-4-((2R,3R)-2-methyl-3-(3-methylbut-2-en-1-yl)oxiran-2-yl)-1-oxaspiro[2.5]octan-6-yl ((R)-1-amino-3-hydroxy-3-methyl-1-oxobutan-2-yl)carbamate) at 5 mM by LC/MS analysis. It counts as ADME. The conditions noted are these: 5000 µM. The gist of the method: as §1

The test system of data set [3] is Rattus norvegicus. The data set can be described thus: Inhibition of MetAP2 level in Sprague-Dawley rat thymus assessed as free enzyme level at 3 mg/kg, po by ELISA. Format: functional, organism-based. More on the design: dose 3 mg/kg. The gist of the method: (§2)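 Male Sprague-Dawley rats (200-225 g, n=3 per group) were dosed once IV at 0.3 mg/kg or PO at 0.3 or 3.0 mg/kg, in 11% HPCD in water. Blood, liver, lung, thymus and pooled non-mesenteric lymph nodes were taken at ~24 h and lysed or homogenized with NP-40. Free MetAP2 was measured by ELISA and expressed as % of vehicle.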

For data set [4], the system named is Liver microsome. As to the kind of experiment: Metabolic stability in dog liver microsomes assessed as retention time of ((3R,4S,5S,6R)-4-((2R,3R)-3-(((R)-3,3-dimethyloxiran-2-yl)methyl)-2-methyloxiran-2-yl)-5-methoxy-1-oxaspiro[2.5]octan-6-yl ((R)-1-amino-3-methyl-1-oxobutan-2-yl)carbamate) at 5 mM by LC/MS analysis. It counts as ADME, Canis lupus familiaris. The conditions noted are these: 5000 µM.

Data set [5] concerns CYP3A4 (Homo sapiens). The data set can be described thus: Ratio of Vmax to Km for human recombinant CYP3A4 assessed as ((3R,4S,5S,6R)-5-methoxy-4-((2R,3R)-2-methyl-3-(3-methylbut-2-en-1-yl)oxiran-2-yl)-1-oxaspiro[2.5]octan-6-yl ((R)-1-amino-3-hydroxy-3-methyl-1-oxobutan-2-yl)carbamate) formation. The settings on record: recombinant enzyme.
In data set [6] the test system is CYP3A4 (Homo sapiens). As to the kind of experiment: Activity of human recombinant CYP3A4 assessed as ((3R,4S,5S,6R)-4-((2R,3R)-3-(((S)-3,3-dimethyloxiran-2-yl)methyl)-2-methyloxiran-2-yl)-5-methoxy-1-oxaspiro[2.5]octan-6-yl ((R)-1-amino-3-methyl-1-oxobutan-2-yl)carbamate) formation per pmol of enzyme.
Data set [7] relates to Rattus norvegicus. The data set can be described thus: Inhibition of MetAP2 level in Sprague-Dawley rat lymph nodes assessed as free enzyme level at 0.3 mg/kg, po by ELISA. Format: functional, organism-based. The arrangement: dose 0.3 mg/kg. The gist of the method:
as §2
For orientation: In an ELISA, binding on a coated surface is turned into a signal by an enzyme label.

A short description of data set [8]: Half life in non-Hodgkin lymphoma patient at 15 mg, po alternate days for 21 days. Format: ADME, organism-based. The conditions noted are these: human, in vivo. The gist of the method:
(§3)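 Oral PPI-2458 given every other day to lymphoma patients. Plasma sampled pre-dose and at 15 min, 30 min, 1, 2, 3, 4, 6, 8, 24 and 48 h after the first dose. Parent and metabolites were measured by LC-MS/MS after protein precipitation, evaporation and reconstitution. CL/F was computed only for parent and summed analytes. For metabolites, t1/2 is an apparent first-phase value.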

A further data set relates to Liver. The data set can be described thus: Metabolic stability in mouse liver microsomes assessed as retention time of ((3R,4S,5S,6R)-4-((2R,3R)-3-(((S)-3,3-dimethyloxiran-2-yl)methyl)-2-methyloxiran-2-yl)-5-methoxy-1-oxaspiro[2.5]octan-6-yl ((R)-1-amino-3-methyl-1-oxobutan-2-yl)carbamate) at 5 mM by LC/MS analysis. It counts as ADME. The conditions noted are these: 5000 µM. The method in brief:
as §1

Data set [9] can be described thus: AUC (0 to infinity) in non-Hodgkin lymphoma patient at 15 mg, po alternate days for 21 days. Format: ADME, organism-based. More on the design: dose 15 mg, route oral, time infinity. The settings on record: human, in vivo. The method in brief: as §3
Data set [10] concerns Rattus norvegicus. The data set can be described thus: Inhibition of MetAP2 level in Sprague-Dawley rat lymph nodes assessed as free enzyme level at 3 mg/kg, po by ELISA. It counts as functional, organism-based. More on the design: dose 3 mg/kg. The gist of the method:
as §2

For data set [11], the system named is CYP3A5 (Homo sapiens). As to the kind of experiment: Ratio of Vmax to Km for human recombinant CYP3A5 assessed as ((3R,4S,5S,6R)-4-((2R,3R)-3-(((R)-3,3-dimethyloxiran-2-yl)methyl)-2-methyloxiran-2-yl)-5-methoxy-1-oxaspiro[2.5]octan-6-yl ((R)-1-amino-3-methyl-1-oxobutan-2-yl)carbamate) formation. The conditions noted are these: recombinant enzyme.
Data set [12] relates to CYP3A4 (Homo sapiens). The data set can be described thus: Ratio of Vmax to Km for human recombinant CYP3A4 assessed as ((3R,4S,5S,6R)-4-((2R,3R)-3-(((R)-3,3-dimethyloxiran-2-yl)methyl)-2-methyloxiran-2-yl)-5-methoxy-1-oxaspiro[2.5]octan-6-yl ((R)-1-amino-3-methyl-1-oxobutan-2-yl)carbamate) formation. The settings on record: recombinant enzyme.
Data set [13] concerns the target T1, Cytochrome P450 3A4 (Homo sapiens, UniProt P08684). As to the kind of experiment: Inhibition of CYP3A4 activity in human liver microsomes using nifedipine as a substrate by LC/MS analysis. It counts as ADME.
The subject of data set [14] is Rattus norvegicus. As to the kind of experiment: Inhibition of MetAP2 level in Sprague-Dawley rat liver assessed as free enzyme level at 0.3 mg/kg, iv by ELISA. Format: functional, organism-based. More on the design: dose 0.3 mg/kg. The gist of the method: as §2
Data set [15] relates to Rattus norvegicus. The data set can be described thus: Inhibition of MetAP2 level in Sprague-Dawley rat whole blood assessed as free enzyme level at 0.3 mg/kg, iv by ELISA. The arrangement: dose 0.3 mg/kg. It counts as functional, organism-based. The gist of the method: as §2
The target in data set [16] is T1, Cytochrome P450 3A4. As to the kind of experiment: Inhibition of CYP3A4 activity in human liver microsomes using testosterone as a substrate by LC/MS analysis. It counts as ADME.
Data set [17] deals with CYP3A4 (Homo sapiens). As to the kind of experiment: Activity of human recombinant CYP3A4 assessed as ((3R,4S,5S,6R)-5-methoxy-4-((2R,3R)-2-methyl-3-(3-methylbut-2-en-1-yl)oxiran-2-yl)-1-oxaspiro[2.5]octan-6-yl ((R)-1-amino-3-hydroxy-3-methyl-1-oxobutan-2-yl)carbamate) formation per pmol of enzyme.
In data set [18] the test system is CYP3A5 (Homo sapiens). As to the kind of experiment: Activity of human recombinant CYP3A5 assessed as ((3R,4S,5S,6R)-5-methoxy-4-((2R,3R)-2-methyl-3-(3-methylbut-2-en-1-yl)oxiran-2-yl)-1-oxaspiro[2.5]octan-6-yl ((R)-1-amino-3-hydroxy-3-methyl-1-oxobutan-2-yl)carbamate) formation per pmol of enzyme.
Data set [19] concerns Liver microsome. As to the kind of experiment: Metabolic stability in rat liver microsomes assessed as retention time of ((3R,4S,5S,6R)-4-((2R,3R)-3-(((R)-3,3-dimethyloxiran-2-yl)methyl)-2-methyloxiran-2-yl)-5-methoxy-1-oxaspiro[2.5]octan-6-yl ((R)-1-amino-3-methyl-1-oxobutan-2-yl)carbamate) at 5 mM by LC/MS analysis. Format: ADME. The conditions noted are these: 5000 µM. The method in brief:
as §1

The source made the active and inactive calls. The calls are words filed in the database; no cut-off is given here.

T1 sequence (P08684 whole entry): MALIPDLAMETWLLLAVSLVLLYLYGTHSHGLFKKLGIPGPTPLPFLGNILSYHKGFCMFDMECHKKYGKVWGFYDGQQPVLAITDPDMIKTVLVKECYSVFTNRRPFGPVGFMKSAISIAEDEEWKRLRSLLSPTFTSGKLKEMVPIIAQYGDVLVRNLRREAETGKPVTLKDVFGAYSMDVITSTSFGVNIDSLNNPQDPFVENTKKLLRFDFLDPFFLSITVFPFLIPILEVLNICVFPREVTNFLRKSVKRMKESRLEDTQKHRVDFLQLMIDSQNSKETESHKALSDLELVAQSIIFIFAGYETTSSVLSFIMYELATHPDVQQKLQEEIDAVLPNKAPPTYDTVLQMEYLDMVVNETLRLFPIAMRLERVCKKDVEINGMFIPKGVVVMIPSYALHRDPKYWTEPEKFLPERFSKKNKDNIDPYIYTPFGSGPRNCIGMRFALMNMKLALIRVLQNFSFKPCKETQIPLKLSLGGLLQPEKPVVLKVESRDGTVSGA

The term Vmax denotes the rate approached at saturating substrate. What is called half-life is how long it takes for the measured level to halve. Lower therefore signals fast loss. For orientation: AUC(0-inf) means the area under the concentration-time curve extrapolated to infinity. Lower therefore signals low exposure. Broadly, the Ki is the equilibrium dissociation constant of an inhibitor or competing ligand from its target. `CO[C@@H]1[C@H](OC(=O)N[C@@H](C(N)=O)C(C)C)CC[C@]2(CO2)[C@H]1[C@@]1(C)O[C@@H]1CC=C(C)C` [PPI-2458]: the Drug metabolism result in the data set on Liver microsome [1], with Liver microsome [2], in the data set on Liver microsome [4], with Liver and in the data set on Liver microsome [19] was “metabolite_detected” in each case. The inhibition result in the data set on Rattus norvegicus [3], in the data set with Rattus norvegicus [7], in the data set on Rattus norvegicus [10], in the data set with Rattus norvegicus [14] and in the data set with Rattus norvegicus [15] was “Active” each time. For the same molecule, the Vmax/Km in the data set with CYP3A4 (Homo sapiens) [5] was 0.019 µL/min; in the data set with CYP3A5 (Homo sapiens) [11] it was 0.17 µL/min; with CYP3A4 (Homo sapiens) [12], 0.16 µL/min. Moreover, the maximal velocity (Vmax) with CYP3A4 (Homo sapiens) [6] turned out to be 2.97 pmol/min; in the data set on CYP3A4 (Homo sapiens) [17] it was 0.51 pmol/min; in the data set with CYP3A5 (Homo sapiens) [18] it was 1.58 pmol/min. Besides, the half-life in data set [8] is 1.6 h. In addition, the AUC(0-inf) in [9] stood at 44.1 ng·h/mL. Also, the Ki was 403 µM at Cytochrome P450 3A4 [13] and 287 µM on Cytochrome P450 3A4 [16].
